Assay results pooled from the literature.
Each line is one published result; the experiments were not run side by side.
Target: Fibroblast growth factor receptor 2 (FGFR2, Homo sapiens, UniProt P21802)

SMILES | effect on | method | tested at | remaining binding [%]
Cc1cnc(Nc2ccc(C(=O)N3CCC(N4CCCC4)CC3)cc2)nc1-c1cc2ccccc2s1 | binding | competition with immobilised ligand | 1 µM | 14
C[C@H]1CCN(c2nccc(-c3cnn4ncccc34)n2)C1 | binding |  | 1 µM | 100
CCCOc1ccc([C@@H]2[C@@H](C(=O)O)[C@H](c3ccc4c(c3)OCO4)CN2CC(=O)Nc2c(CC)cccc2CC)cc1 | cell-free assay | competition with immobilised ligand | 1 µM | 100
C[C@@H]1CN(c2ccc3ncc(-c4ccc5[nH]nc(C6CC6)c5c4)n3n2)C[C@H](C)O1 | binding | competition with immobilised ligand | 50 nM | 100
Cc1cnn2ncc(-c3ccnc(N(C)C)n3)c2c1 | binding |  | 1 µM | 98
CCC(=O)N[C@@H]1CC[C@H](C(=O)N(C)c2ccc(-c3nc4ccccc4o3)cc2)C1 | cell-free assay | competition with immobilised ligand | 1 µM | 86
FC(F)(F)Oc1cccc(-c2cnc3ccc(-c4ccncc4)nn23)c1 | cell-free assay | competition with immobilised ligand | 5 µM | 81
Nc1ncc2c(n1)-c1c([nH]c3ccc(C#CC4CC4)cc13)CCCC2 | binding | competition with immobilised ligand | 1 µM | 99
CN(c1nccc(-c2cnn3ncccc23)n1)C1CC1 | binding |  | 1 µM | 100
CCN1CCN(Cc2ccc(C(=O)Nc3ccc(C)c(Oc4ccc5c(c4)CC(=O)N5)c3)cc2C(F)(F)F)CC1 | binding | competition with immobilised ligand | 1 µM | 83
CCOCCn1cc(C(=O)Nc2ccc(-n3nc(-c4cccnc4)cc3C(F)(F)F)cn2)ccc1=O | cell-free assay | competition with immobilised ligand | 1 µM | 49
O=C(NCCCN1CCOCC1)c1ccc(Nc2nccc(-c3cc4ccccc4s3)n2)cc1 | binding | competition with immobilised ligand | 1 µM | 84
COc1cnc(Nc2cccc(S(N)(=O)=O)c2)nc1N1CCN(c2ccccc2)CC1 | binding | competition with immobilised ligand | 1 µM | 90
CC1CCCN1c1nccc(-c2cnn3ncccc23)n1 (stereo not shown) | binding |  | 1 µM | 100
Cc1cc(-n2nc(Cc3cc(F)cc(C(F)(F)F)c3)nc2C)ccc1C(N)=O | cell-free assay | competition with immobilised ligand | 1 µM | 100
F[C@@H]1CCN(c2nccc(-c3cnn4ncccc34)n2)C1 | binding |  | 1 µM | 100
Cc1nccc(COC(=O)N2C[C@@H]3[C@@H](CNC(=O)c4ccc5[nH]nnc5c4)[C@@H]3C2)n1 | cell-free assay | competition with immobilised ligand | 1 µM | 78
O=C(c1ccc(Nc2ncc(Cl)c(-c3cc4ccccc4s3)n2)cc1)N1CCC(N2CCCC2)CC1 | binding | competition with immobilised ligand | 1 µM | 33
COc1cnc(Nc2cccc(S(N)(=O)=O)c2)nc1N1CCN(c2ccccc2)C(=O)C1 | binding | competition with immobilised ligand | 1 µM | 90
N[C@@H]1CCN(c2nccc(-c3cnn4ncccc34)n2)C1 | binding |  | 1 µM | 99
c1cncc(-c2cccc(Nc3nccc(NC4CCCCC4)n3)c2)c1 | binding | competition with immobilised ligand | 10 µM | 22
CC(=O)c1c(NS(C)(=O)=O)c2cc(-c3ccc(Cl)cc3)c(-c3ccc(Cl)cc3Cl)nc2n(C)c1=O | cell-free assay | competition with immobilised ligand | 1 µM | 92
O=C(Nc1c[nH]nc1C(=O)NC1CCNCC1)c1cc(F)cc(F)c1 | binding | competition with immobilised ligand | 1 µM | 100
CN(C)c1nccc(-c2cnc3ncccn23)n1 | binding |  | 1 µM | 100
O=C(O)c1cc(-c2ccc(C3CCNCC3)cc2)c2ccc(-c3ccc(C(F)(F)F)cc3)cc2c1 | cell-free assay | competition with immobilised ligand | 1 µM | 100
